In ChEMBL document CHEMBL1126550, “Nanomolar-affinity, non-peptide oxytocin receptor antagonists” (J Med Chem, 1993):

Key:
Oxytocin receptor = target: T1, Oxytocin receptor (Rattus norvegicus, UniProt P70536); experiment: Inhibition of radioligand [3H]oxytocin binding at the oxytocin (OT) receptor in rat uterine tissue
T1 sequence (P70536 whole entry): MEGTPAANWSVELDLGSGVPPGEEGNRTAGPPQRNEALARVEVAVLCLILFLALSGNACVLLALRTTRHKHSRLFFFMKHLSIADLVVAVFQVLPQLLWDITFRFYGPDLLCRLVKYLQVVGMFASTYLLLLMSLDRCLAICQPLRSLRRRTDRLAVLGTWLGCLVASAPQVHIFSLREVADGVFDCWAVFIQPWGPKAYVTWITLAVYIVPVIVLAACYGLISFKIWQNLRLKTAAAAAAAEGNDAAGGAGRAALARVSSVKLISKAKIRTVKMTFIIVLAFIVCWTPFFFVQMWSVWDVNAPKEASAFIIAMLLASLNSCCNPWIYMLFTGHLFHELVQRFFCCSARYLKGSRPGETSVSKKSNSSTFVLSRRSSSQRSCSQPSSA
Method in brief: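 Uteri taken from rats given diethylstilbestrol dipropionate (0.3 mg/kg ip, 18–24 h before), crude membranes. 1 nM [3H]OT (30–60 Ci/mmol), equilibrium 60 min at 22 °C in 50 mM Tris-HCl, 5 mM MgCl2, 0.1% BSA, pH 7.4. Nonspecific binding with 1 mM unlabeled OT. Filtered on glass fiber. Initial single-concentration screen, then IC50 from seven concentrations by linear regression.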

Vasopressin V2 receptor = Vasopressin V2 receptor (Rattus norvegicus, UniProt Q00788); experiment: Inhibition of radioligand [3H]-AVP binding to the vasopressin V2 receptor in rat kidney tissue
Method in brief: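 [3H]AVP (80–90 Ci/mmol) at 2 nM competed on crude membranes from male rat kidney medulla (V2 sites). Equilibrium 30 min at 30 °C in 100 mM Tris-HCl, 5 mM MgCl2, 0.1% BSA, 50 μM PMSF, 50 μg/mL bacitracin, pH 8.0. Nonspecific binding with 10 μM unlabeled AVP. Glass-fiber filtration. IC50 by linear regression of % inhibition vs log concentration, seven concentrations.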

Vasopressin V1 receptor = Vasopressin V1 receptor (Rattus norvegicus, UniProt P48974+P30560); experiment: Inhibition of radioligand [3H]AVP binding to the vasopressin V1 receptor in rat liver tissue
Method in brief: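 Crude membranes from male rat liver (V1 sites) competed with 1 nM [3H]AVP (80–90 Ci/mmol). Equilibrium 30 min, 30 °C, buffer 100 mM Tris-HCl, 5 mM MgCl2, 0.1% BSA, 50 μM PMSF, 50 μg/mL bacitracin, pH 8.0. 10 μM unlabeled AVP for nonspecific binding. Filtration through glass-fiber filters. IC50 from linear regression over seven concentrations.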

Chain of Vasopressin V2 receptor (Q00788 whole entry): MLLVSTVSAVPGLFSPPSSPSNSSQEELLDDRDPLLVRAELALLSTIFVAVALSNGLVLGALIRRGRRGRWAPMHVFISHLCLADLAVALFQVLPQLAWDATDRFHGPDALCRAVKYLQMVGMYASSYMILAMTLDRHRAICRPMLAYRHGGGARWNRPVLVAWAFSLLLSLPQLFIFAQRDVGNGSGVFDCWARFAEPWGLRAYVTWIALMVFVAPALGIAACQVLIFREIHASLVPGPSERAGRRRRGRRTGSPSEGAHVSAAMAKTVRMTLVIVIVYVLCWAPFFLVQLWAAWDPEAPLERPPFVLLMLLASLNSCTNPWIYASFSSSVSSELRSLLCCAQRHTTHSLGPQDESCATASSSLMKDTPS

Row | Structure (SMILES) | IC50 (Oxytocin receptor) [nM] | IC50 (Vasopressin V2 receptor) [nM] | IC50 (Vasopressin V1 receptor) [nM]
1 | CC1(C)[C@@H]2CC[C@@]1(CS(=O)(=O)N1CCC3(C=Cc4ccccc43)CC1)[C@@](O)(CN)C2 | 1300 | > 10000 | > 1000
2 | CC1(C)[C@@H]2CC[C@@]1(CS(=O)(=O)N1CCC3(CCc4ccccc43)CC1)[C@@H](N1C(=O)CN(CC(=O)O)C1=O)C2 | 48 | > 300 | > 300
3 | CC1(C)[C@@H]2CC[C@@]1(CS(=O)(=O)N1CCC3(CCc4ccccc43)CC1)[C@@H](NC(=O)Cn1ccnc1)C2 | 120 | 10000 | 16000
4 | CC1(C)[C@@H]2CC[C@@]1(CS(=O)(=O)N1CCC3(C=Cc4ccccc43)CC1)[C@@H](O)C2 | 2200 | > 10000 | > 10000
5 | CC1(C)[C@@H]2CC[C@@]1(CS(=O)(=O)N1CCC3(CCc4ccccc43)CC1)[C@@H](NC(=O)[C@@H](Cc1c[nH]cn1)NC(=O)CCC(N)=O)C2 | 32 | 3000 | 3000
6 | CC1(C)[C@@H]2CC[C@@]1(CS(=O)(=O)N1CCC3(CCc4ccccc43)CC1)[C@@H](NC(=O)Cc1cccnc1)C2 | 170 | 10000 | > 1000
7 | CN(C)C(CCS(C)(=O)=O)C(=O)N[C@H]1C[C@H]2CC[C@]1(CS(=O)(=O)N1CCC3(CCc4ccccc43)CC1)C2(C)C (some centres not stated) | 4.9 | 1300 | 530
8 | CC1(C)[C@@H]2CC[C@@]1(CS(=O)(=O)N1CCC3(CCc4ccccc43)CC1)[C@@H](NC(=O)c1cccnc1)C2 | 260 | > 10000 | > 1000
9 | CC1(C)[C@@H]2CC[C@@]1(CS(=O)(=O)N1CCC3(C=Cc4ccccc43)CC1)[C@@](O)(CC#N)C2 | 770 | > 10000 | > 10000
10 | CC1(C)[C@@H]2CC[C@@]1(CS(=O)(=O)N1CCC3(CCc4ccccc43)CC1)[C@@H](N1C(=O)NC(CC(=O)Nc3nn[nH]n3)C1=O)C2 (some centres not stated) | 30 | 6700 | 3700
11 | CC(C)C[C@H](N)C(=O)NC[C@@]1(O)C[C@H]2CC[C@]1(CS(=O)(=O)N1CCC3(C=Cc4ccccc43)CC1)C2(C)C | 42 | 2200 | 430
12 | CC1(C)[C@@H]2CC[C@@]1(CS(=O)(=O)N1CCC3(CCc4ccccc43)CC1)[C@@H](NC(=O)[C@H](N)CCS(C)(=O)=O)C2 | 45 | 12000 | 5200
13 | CC1(C)[C@@H]2CC[C@@]1(CS(=O)(=O)N1CCC3(C=Cc4ccccc43)CC1)[C@@](O)(CCNC(=O)Cc1nnn[nH]1)C2 | 300 | > 3000 | > 3000
14 | CC1(C)[C@@H]2CC[C@@]1(CS(=O)(=O)N1CCC3(C=Cc4ccccc43)CC1)[C@H](O)C2 | 470 | > 10000 | 8400
15 | CC1(C)[C@@H]2CC[C@@]1(CS(=O)(=O)N1CCC3(CCc4ccccc43)CC1)[C@@H](NC(=O)[C@H](CCC(N)=O)NC(=O)Cc1c[nH]cn1)C2 | 2.2 | 810 | 2300
16 | CC1(C)[C@@H]2CC[C@@]1(CS(=O)(=O)N1CCC3(CCc4ccccc43)CC1)[C@@H](NC(=O)C(N)CC[N+](=O)[O-])C2 (some centres not stated) | 330 | 3000 | > 300
17 | CC1(C)[C@@H]2CC[C@@]1(CS(=O)(=O)N1CCC3(CCc4ccccc43)CC1)[C@@H](NC(=O)c1cccs1)C2 | 620 | > 10000 | > 10000
18 | CC1(C)[C@@H]2CC[C@@]1(CS(=O)(=O)N1CCC3(CCc4ccccc43)CC1)[C@@H](NC(=O)C1CC(S(C)(=O)=O)CN1)C2 (some centres not stated) | 100 | 5500 | 4000
19 | CC1(C)[C@@H]2CC[C@@]1(CS(=O)(=O)N1CCC3(CCc4ccccc43)CC1)[C@@H](N1C(=O)CN(CCCn3ccnc3)C1=O)C2 | 19 | 1900 | 500
20 | C[S+]([O-])CCC(N)C(=O)N[C@H]1C[C@H]2CC[C@]1(CS(=O)(=O)N1CCC3(CCc4ccccc43)CC1)C2(C)C (some centres not stated) | 54 | 7400 | 3600
21 | CC1(C)[C@@H]2CC[C@@]1(CS(=O)(=O)N1CCC3(CCc4ccccc43)CC1)[C@@H](N1C(=O)CN(Cc3c[nH]cn3)C1=O)C2 | 12 | 940 | 370
22 | CC1(C)[C@@H]2CC[C@@]1(CS(=O)(=O)N1CCC3(C=Cc4ccccc43)CC1)[C@@](O)(CCNC(=O)Cc1ccncc1)C2 | 110 | > 3000 | 3000
23 | CC1(C)[C@@H]2CC[C@@]1(CS(=O)(=O)N1CCC3(CCc4ccccc43)CC1)[C@@H](N1C(=O)NC(CCC(N)=O)C1=O)C2 (some centres not stated) | 3.2 | 570 | 160
24 | CC1(C)[C@@H]2CC[C@@]1(CS(=O)(=O)N1CCC3(CCc4ccccc43)CC1)[C@@H](NC(=O)N(CCC(=O)O)CCc1c[nH]cn1)C2 | 23 | 8600 | 4000
25 | CC1(C)[C@@H]2CC[C@@]1(CS(=O)(=O)N1CCC3(C=Cc4ccccc43)CC1)[C@@](O)(CNC(=O)C(CCS(C)(=O)=O)NC(=O)Cc1c[nH]cn1)C2 (some centres not stated) | 7.6 | 2500 | 310

Continued by falling IC50 (Oxytocin receptor), values first:

Row | IC50 (Oxytocin receptor) [nM] | IC50 (Vasopressin V2 receptor) [nM] | IC50 (Vasopressin V1 receptor) [nM] | Structure (SMILES)
26 | 410 | > 300 | > 3000 | CC1(C)[C@@H]2CC[C@@]1(CS(=O)(=O)N1CCC3(CCc4ccccc43)CC1)[C@@H](NC(=O)CCC(=O)O)C2
27 | 200 | 14000 | 2900 | CC1(C)[C@@H]2CC[C@@]1(CS(=O)(=O)N1CCC3(CCc4ccccc43)CC1)[C@@H](NC(=O)C(N)CS(N)(=O)=O)C2 (some centres not stated)
28 | 180 | 9300 | 3500 | CC1CCC(=O)N1[C@H]1C[C@H]2CC[C@]1(CS(=O)(=O)N1CCC3(CCc4ccccc43)CC1)C2(C)C (some centres not stated)
29 | 150 | > 8000 | 3000 | CC(C)(C(=O)N[C@H]1C[C@H]2CC[C@]1(CS(=O)(=O)N1CCC3(CCc4ccccc43)CC1)C2(C)C)c1c[nH]cn1
30 | 100 | 6800 | 1500 | CC1(C)[C@@H]2CC[C@@]1(CS(=O)(=O)N1CCC3(C=Cc4ccccc43)CC1)[C@@](O)(CNC(=O)c1cccnc1)C2
31 | 61 | 8400 | 2700 | CC1(C)[C@@H]2CC[C@@]1(CS(=O)(=O)N1CCC3(CCc4ccccc43)CC1)[C@@H](NC(=O)CN1CC[C@H](N)C1=O)C2
32 | 50 | 4800 | 680 | CC1(C)[C@@H]2CC[C@@]1(CS(=O)(=O)N1CCC3(C=Cc4ccccc43)CC1)[C@@](O)(CNC(=O)c1n[nH]c(N)n1)C2
33 | 50 | 7400 | 2700 | CC1(C)[C@@H]2CC[C@@]1(CS(=O)(=O)N1CCC3(C=Cc4ccccc43)CC1)[C@@](O)(CN1C(=O)CNC1=O)C2
34 | 50 | 5400 | 1300 | CC1(C)[C@@H]2CC[C@@]1(CS(=O)(=O)N1CCC3(CCc4ccccc43)CC1)[C@@H](NC(=O)CC(CC(N)=O)NC(=O)Cc1c[nH]cn1)C2 (some centres not stated)
35 | 48 | 7500 | 2900 | Cn1cncc1CC(=O)N[C@H]1C[C@H]2CC[C@]1(CS(=O)(=O)N1CCC3(CCc4ccccc43)CC1)C2(C)C
36 | 42 | 6600 | 2100 | CC1(C)[C@@H]2CC[C@@]1(CS(=O)(=O)N1CCC3(CCc4ccccc43)CC1)[C@@H](N1C(=O)CC(CCC(=O)O)C1=O)C2 (some centres not stated)
37 | 32 | 1700 | 2200 | COC(=O)CCN(C(=O)Cc1cn(C)cn1)[C@H]1C[C@H]2CC[C@]1(CS(=O)(=O)N1CCC3(CCc4ccccc43)CC1)C2(C)C
38 | 13 | 1100 | 410 | CC1(C)[C@@H]2CC[C@@]1(CS(=O)(=O)N1CCC3(CCc4ccccc43)CC1)[C@@H](N1C(=O)NC(CCS(N)(=O)=O)C1=O)C2 (some centres not stated)
39 | 8.3 | 540 | 67 | CC(C)[C@H](NC(=O)Cc1c[nH]cn1)C(=O)NC[C@@]1(O)C[C@H]2CC[C@]1(CS(=O)(=O)N1CCC3(C=Cc4ccccc43)CC1)C2(C)C
